Series [1] has as its target T1, Macrophage migration inhibitory factor (Homo sapiens) (UniProt P14174).
T1 sequence (whole entry): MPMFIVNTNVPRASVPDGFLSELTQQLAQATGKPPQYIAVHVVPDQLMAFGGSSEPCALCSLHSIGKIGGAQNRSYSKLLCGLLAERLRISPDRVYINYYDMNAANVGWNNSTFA
The series can be described thus: Inhibition of recombinant C-terminal His-tagged human MIF tautomerase activity expressed in Escherichia coli BL21 assessed as residual activity at 10 uM using PP as substrate preincubated for 10 mins and followed by substrate addition and measured for 3 mins by microplate reader analysis relative to control. The conditions noted are these: time 13.0 min.

Series [2] deals with HeLa. In words: Protection against MNNG-induced parthanatos in human HeLa cells assessed as restoration of original phenotype at 3.7 to 100 uM. Format: functional, cell-based. The settings on record: dose 3.7-100 µM, TDE = time-dependent effect.
Series [3] has as its system HeLa. The series can be described thus: Inhibition of MIF nuclear translocation in human HeLa cells at 100 uM preincubated for 3 hrs followed by MNNG stimulation for 15 mins by immunofluorescence staining based confocal microscopic analysis. Format: functional, cell-based. The conditions noted are these: time 195.0 min. A digest of the protocol:
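HeLa cells on coverslips got ±100 μM inhibitor for 3 h, then MNNG (50 μM, 15 min), and were incubated overnight. They were methanol-fixed and blocked with 2% BSA. MIF was stained with a rabbit polyclonal and Alexa488 secondary, AIF with a mouse monoclonal and Alexa647 secondary, and nuclei with NucBlue. Nuclear localization was imaged by confocal microscopy.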

In series [4] the test system is HeLa. The series can be described thus: Induction of DNA damage in human HeLa cells by comet assay. Format: toxicity, cell-based.
Series [5] relates to HeLa. In words: Protection against MNNG-induced parthanatos in human HeLa cells assessed as cell viability preincubated for 3 hrs prior to MNNG addition and measured for 15 mins followed by fresh media replacement for 24 hrs by Hoechst 33342 and propidium iodide staining based flow cytometry analysis. Format: functional. The conditions noted are these: time 1635.0 min. The method, boiled down: (§1)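 HeLa cells in DMEM/10% FBS, 5×10^5 per well, were pretreated 3 h with 100 μM inhibitor, then given 50 μM MNNG for 15 min. Medium was replaced and cells were cultured 24 h. Trypsinized cells were stained with 7 μM Hoechst 33342 and 2 μM PI and analysed by flow cytometry. Hoechst-only cells were counted as live, Hoechst+PI cells as dead.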
A general note: A flow cytometer gives signals particle by particle.

The subject of series [6] is HeLa. The series can be described thus: Protection against MNNG-induced parthanatos in human HeLa cells assessed as restoration of original phenotype after 0.5 to 3 hrs. Format: functional, cell-based. The conditions noted are these: time 0.5-3 hrs.
Series [7] deals with HeLa. The series can be described thus: Inhibition of MNNG-induced DNA damage in human HeLa cells preincubated for 2 hrs followed by MNNG addition and measured after 2 hrs by comet assay. The series is classed as functional, cell-based. The conditions noted are these: time 4.0 hrs. A digest of the protocol:
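Alkaline comet assay. HeLa cells were given 50 μM inhibitor or none for 2 h, then 10 μM MNNG for 2 h. Cells were embedded in 1% low-melt agarose and lysed overnight at 4 °C in alkaline lysis solution (pH > 13). Electrophoresis ran at pH > 12, 0.6 V/cm, 25 min. Slides were stained with 2.5 μg/mL PI, imaged by fluorescence microscopy and quantified by image analysis.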

The test system of series [8] is HeLa. In words: Inhibition of MNNG-induced DNA damage in human HeLa cells preincubated for 2 hrs followed by MNNG addition by gel electrophoresis assay. The series is classed as functional, cell-based. The settings on record: dose 50.0 µM, TDE = time-dependent effect.
In series [9] the test system is HeLa. In words: Inhibition of MNNG-induced DNA damage in human HeLa cells preincubated for 2 hrs followed by MNNG addition and measured after 2 hrs by gel electrophoresis assay. The conditions noted are these: dose 1.2-100 µM, time 4.0 hrs. Format: functional, cell-based.
The test system of series [10] is HeLa. In words: Protection against MNNG-induced parthanatos in human HeLa cells assessed as cell viability preincubated for 3 hrs prior to MNNG addition and measured for 15 mins followed by fresh media replacement for 24 hrs by Hoechst 33342 and propidium iodide staining based flow cytometry analysis (reference value: 20 %). The series is classed as functional. The settings on record: time 1635 min; 27.25 h. A digest of the protocol:
as §1

Series [11] deals with T1, Macrophage migration inhibitory factor (Homo sapiens). The series can be described thus: Reversible inhibition of recombinant human MIF tautomerase activity expressed in Escherichia coli BL21 assessed as recovery of enzyme activity at 25 uM using PP as substrate preincubated for 10 mins followed by substrate addition and measured after 20 mins by jump dilution method. The settings on record: time 30.0 min.

Drawing on ChEMBL document CHEMBL5331118, “Allosteric Inhibitors of Macrophage Migration Inhibitory Factor (MIF) Interfere with Apoptosis-Inducing Factor (AIF) Co-Localization to Prevent Parthanatos” (J Med Chem, 2023), this text covers Activity and inhibition for three compounds.

Structures are written as SMILES. Calls of active or inactive are those of the source. The rule behind the calls is not given here.

As for `O=C(NCCc1ccccc1)c1cn(-c2cccc3ncccc23)nn1`, the Activity in series [1] was found to be 68%.

Turning to `O=C(Nc1ccccc1)c1ccc(-n2cc(C(=O)NCc3cccs3)nn2)cc1`, the Activity result with HeLa [2] is “Tde”; in the series with HeLa [4], “Non-Toxic”; in the series on HeLa [5], “Dose-Dependent Effect”; with HeLa [6] it was “Dose-Dependent Effect”; with HeLa [10] it was 50%. Also, the inhibition result (with HeLa [3]; in the series with HeLa [7]; in series [11]) was “Active” each time. The inhibition entry is “Tde” in the series on HeLa [8] and “Dose-Dependent Effect” in the series with HeLa [9].

Turning to `N#Cc1ccc(-n2cc(C(=O)Nc3ccc(Br)cc3)nn2)cc1`, in series [1], the Activity is 44%.
